≈ marks a conversion by molar mass, not a printed value. Calls of active or inactive are those of the source. No cut-off for these calls is given here.
Assays:
[1] = system: Mycobacterium tuberculosis; assay: Antitubercular activity against Mycobacterium tuberculosis H37Rv after 24 hrs by BACTEC radiometric susceptibility assay; assay type: functional
Method in brief: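 BACTEC radiometric assay in 7H12 (12B) medium with 14C-palmitic acid as substrate; 14CO2 output read daily as Growth Index (GI) at 37 °C ± 1 °C. H37Rv inoculum grown in 12B vial to GI around 300. Compounds dissolved in DMSO. Control vial held 1:100 diluted bacterial suspension. Reading continued until control GI reached 30 or more. Daily change in GI compared with control to set susceptibility and MIC.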

[2] = Cytotoxicity against african green monkey Vero cells after 24 hrs by resazurin assay; assay type: cell-based; conditions: chlorocebus sabaeus
Method in brief: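 Vero cells (ATCC CCL-81) seeded overnight at 1 × 10⁴–[…] cells/well in RPMI with 10% heat-inactivated FBS, 37 °C, 5% CO2. Exposed in triplicate to serial dilutions, 100 to 1.56 µg/mL. Resazurin (0.1%) added for 4–5 h. Read visually (purple to pink or colourless) and by fluorescence, excitation 530 nm, emission 590 nm.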

[3] = Selectivity index, ratio of CC50 for african green monkey Vero cells to MIC for Mycobacterium tuberculosis H37Rv; assay type: functional
[4] = system: Mycobacterium tuberculosis; assay: Antitubercular activity against Mycobacterium tuberculosis H37Rv at 50 ug/mL after 24 hrs by BACTEC radiometric susceptibility assay; assay type: functional, organism-based
[5] = system: Mycobacterium tuberculosis; assay: Antitubercular activity against Mycobacterium tuberculosis H37Rv infected in mouse J774A.1 cells assessed as growth index at MIC after 8 days by BACTEC radiometric susceptibility assay; assay type: functional
Method in brief: (§1)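 J774A.1 murine macrophages infected with H37Rv (grown in 7H9 with BSA, dextrose, catalase, washed in serum-free RPMI) at MOI 1:20 for 6 h, 37 °C, 5% CO2. Seeded in triplicate, 5 × 10⁵ cells/well. Daily medium change with complete RPMI containing compound at 1× or 2× MIC. Cells lysed with 0.05% SDS on day 0 and day 6. Lysates inoculated into BACTEC vials, GI followed over 8 days.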

[6] = system: Mycobacterium tuberculosis; assay: Antitubercular activity against Mycobacterium tuberculosis H37Rv infected in mouse J774A.1 cells assessed as growth index at 2 times MIC after 8 days by BACTEC radiometric susceptibility assay; assay type: functional; method in brief: as §1
[7] = system: Mycobacterium tuberculosis; assay: Antitubercular activity against drug-sensitive Mycobacterium tuberculosis 2280 after 24 hrs by BACTEC radiometric susceptibility assay; assay type: functional; conditions: Mycobacterium tuberculosis, 2280, 24 h
[8] = system: Mycobacterium tuberculosis; assay: Antitubercular activity against Mycobacterium tuberculosis H37Rv at 25 ug/mL after 24 hrs by BACTEC radiometric susceptibility assay; assay type: functional, organism-based

Structure (SMILES)	MIC [1] [µg/mL]	other results
CCCCCCCCCCO[C@@H]1C=C([C@H](O)c2ccc([N+](=O)[O-])cc2)C(=O)[C@@H](COC(C)=O)O1	25 (≈ 52.4 µM)	–
CC(=O)OC[C@H]1O[C@H](OC(C)C)C=CC1=O	3.12 (≈ 13.7 µM)	CC50 at 24 h [2]: 104 µM; Selectivity Index [3]: 7.6
CC(C)CCO[C@@H]1C=C([C@H](O)c2ccc(C#N)cc2)C(=O)[C@@H](COC(=O)C(C)(C)C)O1	6.25 (≈ 14.6 µM)	–
CCCCCCO[C@@H]1C=CC(=O)[C@@H](COC(=O)C(C)(C)C)O1	3.12 (≈ 10 µM)	CC50 at 24 h [2]: 4.8 µM; Selectivity Index [3]: 0.48
CC(C)CCO[C@H]1O[C@H](COC(=O)C(C)(C)C)C(=O)[C@@H]2O[C@H]12	12.5 (≈ 39.8 µM)	–
CC(C)O[C@@H]1C=C([C@H](O)c2ccc(C#N)cc2)C(=O)[C@@H](COC(=O)C(C)(C)C)O1	6.25 (≈ 15.6 µM)	–
CO[C@@H]1C=CC(=O)[C@@H](COC(C)=O)O1	6.25 (≈ 31.2 µM)	–
CCCCCCCCCCO[C@@H]1C=C([C@H](O)c2ccc(C#N)cc2)C(=O)[C@@H](COC(=O)C(C)(C)C)O1	12.5 (≈ 25 µM)	–
CC(=O)OC[C@H]1O[C@H](OCCC(C)C)C=C([C@H](O)c2ccc([N+](=O)[O-])cc2)C1=O	3.12 (≈ 7.67 µM)	CC50 at 24 h [2]: 14.3 µM; Selectivity Index [3]: 1.8
CC(C)(C)O[C@@H]1C=CC(=O)[C@@H](CO)O1	25 (≈ 125 µM)	–
CC(C)CCO[C@@H]1C=CC(=O)[C@@H](CO[Si](C)(C)C(C)(C)C)O1	12.5 (≈ 38 µM)	–
CC(=O)OCC1=C[C@@H](OCCC(C)C)O[C@H](COC(=O)C(C)(C)C)C1=O	–	Activity [4]: inactive
CC(C)CCO[C@@H]1C=C(CO)C(=O)[C@@H](COC(=O)C(C)(C)C)O1	25 (≈ 76.1 µM)	–
CC(C)CCO[C@@H]1C=CC(=O)[C@@H](COC(=O)C(C)(C)C)O1	0.78 (≈ 2.61 µM)	Growth_index [5]: 10; Growth_index [6]: 10; MIC [7]: 0.78 µg/mL (≈ 2.61 µM); CC50 at 24 h [2]: 36 µM; Selectivity Index [3]: 13.5
Cc1ccc(S(=O)(=O)OC[C@H]2O[C@H](OC(C)C)C=C([C@H](O)c3ccc([N+](=O)[O-])cc3)C2=O)cc1	6.25 (≈ 12.7 µM)	–
CO[C@@H]1C=C([C@H](O)c2ccc(C#N)cc2)C(=O)[C@@H](COC(=O)C(C)(C)C)O1	12.5 (≈ 33.5 µM)	–
CC(C)O[C@@H]1C=CC(=O)[C@@H](CO)O1	25 (≈ 134 µM)	–
CC(C)(C)O[C@@H]1C=CC(=O)[C@@H](COC(=O)C(C)(C)C)O1	6.25 (≈ 22 µM)	–
CC(C)CO[C@@H]1C=CC(=O)[C@@H](COC(=O)C(C)(C)C)O1	3.12 (≈ 11 µM)	CC50 at 24 h [2]: 28.2 µM; Selectivity Index [3]: 2.56
CC(C)(C)C(=O)OC[C@H]1O[C@H](OCC2CC2)C=CC1=O	3.12 (≈ 11.1 µM)	CC50 at 24 h [2]: 77.2 µM; Selectivity Index [3]: 6.96
CCCCCCCCCCO[C@@H]1C=CC(=O)[C@@H](CO)O1	12.5 (≈ 44 µM)	–
Cc1ccc(S(=O)(=O)OC[C@H]2O[C@H](OC(C)C)C=CC2=O)cc1	3.12 (≈ 9.18 µM)	CC50 at 24 h [2]: 13.4 µM; Selectivity Index [3]: 1.4
CC(C)CCO[C@@H]1C=C([C@H](O)c2ccc([N+](=O)[O-])cc2[N+](=O)[O-])C(=O)[C@@H](COC(=O)C(C)(C)C)O1	6.25 (≈ 12.6 µM)	–

Structure (SMILES)	MIC [1] [µg/mL]	other results
COc1ccc(O[C@@H]2C=CC(=O)[C@@H](COC(=O)C(C)(C)C)O2)cc1	6.25 (≈ 18.7 µM)	–
CCCCCCCCCCO[C@@H]1C=CC(=O)[C@@H](COC(C)=O)O1	6.25 (≈ 19.1 µM)	–
CCCCO[C@@H]1C=CC(=O)[C@@H](COC(=O)C(C)(C)C)O1	3.12 (≈ 11 µM)	CC50 at 24 h [2]: 42.5 µM; Selectivity Index [3]: 3.85
CO[C@@H]1C=CC(=O)[C@@H](COC(=O)C(C)(C)C)O1	6.25 (≈ 25.8 µM)	–
CC(=O)OC[C@H]1O[C@H](OC(C)(C)C)C=CC1=O	6.25 (≈ 25.8 µM)	–
CC(C)CCO[C@@H]1C=C[C@H](O)[C@@H](CO)O1	–	Activity [4]: inactive
CC(C)O[C@@H]1C=C(CO)C(=O)[C@@H](COC(=O)C(C)(C)C)O1	25 (≈ 83.2 µM)	–
O=C1C=C[C@@H](OCC2CC2)O[C@@H]1CO	25 (≈ 126 µM)	–
CCCCCCCCCCO[C@@H]1C=C[C@H](O)[C@@H](CO)O1	–	Activity [4]: inactive
CC(C)CO[C@@H]1C=C([C@H](O)c2ccc(C#N)cc2)C(=O)[C@@H](COC(=O)C(C)(C)C)O1	6.25 (≈ 15 µM)	–
CC(C)CCO[C@@H]1C=CC(=O)[C@@H](CC#N)O1	12.5 (≈ 56 µM)	–
CC(C)O[C@@H]1C=CC(=O)[C@@H](COC(=O)C(C)(C)C)O1	3.12 (≈ 11.6 µM)	CC50 at 24 h [2]: 12.5 µM; Selectivity Index [3]: 1.09
CO[C@@H]1C=CC(=O)[C@@H](CO)O1	25 (≈ 158 µM)	–
COc1ccc(O[C@@H]2C=CC(=O)[C@@H](CO)O2)cc1	–	Activity [8]: inactive
CCCCCO[C@@H]1C=CC(=O)[C@@H](COC(=O)C(C)(C)C)O1	1.56 (≈ 5.23 µM)	CC50 at 24 h [2]: 7.38 µM; Selectivity Index [3]: 1.41
CC(=O)OC[C@H]1O[C@H](OCCC(C)C)C=C([C@H](O)c2ccc([N+](=O)[O-])cc2[N+](=O)[O-])C1=O	6.25 (≈ 13.8 µM)	–
CO[C@H]1/C=C/O[C@@]2(C)Oc3c(C)c(O)c4c(O)c(c(/C=N/N5CCN(C)CC5)c(O)c4c3C2=O)NC(=O)/C(C)=C\C=C\[C@H](C)[C@H](O)[C@@H](C)[C@@H](O)[C@@H](C)[C@H](OC(C)=O)[C@@H]1C [RIFAMPIN]	2 (≈ 2.43 µM)	–
CC(C)CCO[C@@H]1C=CC(=O)[C@@H](CO)O1	6.25 (≈ 29.2 µM)	–
CN[C@@H]1[C@H](O[C@H]2[C@H](O[C@H]3[C@H](O)[C@@H](O)[C@H](N=C(N)N)[C@@H](O)[C@@H]3N=C(N)N)O[C@@H](C)[C@]2(O)C=O)O[C@@H](CO)[C@H](O)[C@H]1O [STREPTOMYCIN]	6 (≈ 10.3 µM)	–
CC(=O)OC[C@H]1O[C@H](OCCC(C)C)C=CC1=O	0.78 (≈ 3.04 µM)	CC50 at 24 h [2]: 19.8 µM; Selectivity Index [3]: 6.6
CCCCCCCCCCO[C@@H]1C=CC(=O)[C@@H](COC(=O)C(C)(C)C)O1	12.5 (≈ 33.9 µM)	–
CC(C)CO[C@@H]1C=CC(=O)[C@@H](CO)O1	12.5 (≈ 62.4 µM)	–

— ChEMBL document CHEMBL1782055, “2,3-dideoxy hex-2-enopyranosid-4-uloses as promising new anti-tubercular agents: design, synthesis, biological evaluation and SAR studies” (Eur J Med Chem, 2011)
